Test results published in ChEMBL document CHEMBL1124462, “Synthesis, DNA binding, and biological evaluation of synthetic precursors and novel analogues of netropsin” (J Med Chem, 1989).
≈ marks a conversion by molar mass, not a printed value.

Tests used:
Vero [1] = test: Minimum cytotoxic concentration required to cause a microscopically detectable alteration of normal cell morphology and show antiviral activity in african green monkey (Vero B) cells; format: functional; settings: Chlorocebus sabaeus
HeLa [2] = test: Minimum inhibitory concentration required to reduce Coxsackie virus B4 induced cytopathogenicity by 50% in HeLa cells; format: functional; settings: Homo sapiens
Summary of the method: (§1)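 Cell cultures (PRK, HeLa or Vero B) are infected at 100 × CCID50. Cytopathogenicity is recorded once it reaches completion in the untreated virus-infected controls. The minimum inhibitory concentration is given in μg/mL.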

HeLa [3] = test: Minimum inhibitory concentration required to reduce vesicular stomatitis virus induced cytopathogenicity by 50% in HeLa cells; format: functional; settings: Homo sapiens
HeLa [4] = test: Minimum cytotoxic concentration required to cause a microscopically detectable alteration of normal cell morphology and show antiviral activity in HeLa cells; format: functional; settings: Homo sapiens
Summary of the method: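 HeLa cell cultures exposed to compound for the same duration as the antiviral assay, then examined microscopically. The minimum cytotoxic concentration is the lowest level causing detectable alteration of normal cell morphology. Values are in μg/mL.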

[5] = Minimum inhibitory concentration required to reduce herpes simplex virus-1 (KOS)induced cytopathogenicity by 50% in primary rabbit kidney cells (PRK); format: functional; settings: Oryctolagus cuniculus
[6] = Minimum inhibitory concentration required to reduce herpes simplex virus-2 (G)induced cytopathogenicity by 50% in primary rabbit kidney cells (PRK); format: functional; settings: Oryctolagus cuniculus
[7] = (§2) Minimum inhibitory concentration required to reduce vesicular stomatitis virus induced cytopathogenicity by 50% in primary rabbit kidney cells (PRK); format: functional; settings: Oryctolagus cuniculus
Oryctolagus cuniculus = species: Oryctolagus cuniculus; test: Minimum cytotoxic concentration required to cause a microscopically detectable alteration of normal cell morphology and show antiviral activity in primary rabbit kidney (PRK) cells; format: functional
Sindbis virus = test: Minimum inhibitory concentration required to reduce Sindbis virus induced cytopathogenicity by 50% in african green monkey (VeroB) cells; format: functional; summary of the method: as §1
Vero [8] = test: Minimum inhibitory concentration required to reduce parainfluenza virus-3 induced cytopathogenicity by 50% in african green monkey (VeroB) cells; format: functional, Human respirovirus 3; settings: Chlorocebus sabaeus; summary of the method: as §1
[9] = system: Mammalian orthoreovirus 1; test: Minimum inhibitory concentration required to reduce reovirus-1 induced cytopathogenicity by 50% in african green monkey (VeroB)cells; format: functional; summary of the method: as §1
Semliki Forest virus = test: Minimum inhibitory concentration required to reduce semliki forest virus induced cytopathogenicity by 50% in african green monkey (VeroB) cells; format: functional; summary of the method: as §1
Vero [10] = test: Minimum inhibitory concentration required to reduce Coxsackie virus B4 induced cytopathogenicity by 50% in african green monkey (VeroB) cells; format: functional, Coxsackievirus B4; settings: Chlorocebus sabaeus; summary of the method: as §1
Raji = test: Dose required to inhibit Human B-Lymphoblast (Raji) cell proliferation by 50%; format: functional; settings: read-out: CD50 (the source's name)
FM3A = test: In vitro inhibition of FM3A (murine mammary carcinoma) cell proliferation.; format: functional; settings: Mus musculus, read-out: CD50 (the source's name)
HeLa [11] = test: Minimum inhibitory concentration required to reduce polio virus -1 induced cytopathogenicity by 50% in HeLa cells; format: functional; settings: Homo sapiens
L1210 = test: Dose required to inhibit Murine leukemia (L1210) cell proliferation by 50%; format: functional; settings: Mus musculus, read-out: CD50 (the source's name)
Nucleic Acid [12] = test: Association constant against the polynucleotide poly (dA-dT).; format: nucleic-acid assay
Summary of the method: (§3)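 Competition with ethidium bromide binding at 25 °C in 0.01 M cacodylate buffer, pH 7.0, with 1.26 μM ethidium bromide and 1 μM polynucleotide. Bound ethidium is estimated from its fluorescence increase (V = 34 for poly(dA-dT), 25 for poly(dG-dC)). IC50 for 50% ethidium displacement comes from a fitted competition sigmoid. Kapp is calculated from IC50 assuming a binding size of four base pairs.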

Nucleic Acid [13] = test: Ratio of association constant of poly (dA-dT) and poly (dG-dC); format: nucleic-acid assay
Summary of the method: (§4)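 Kapp for poly(dA-dT) and for poly(dG-dC) is each determined by ethidium bromide competition in 0.01 M cacodylate, pH 7.0, 25 °C, with 1.26 μM ethidium and 1 μM polynucleotide. IC50 comes from a fitted competition sigmoid and is converted to Kapp assuming a four-base-pair binding size. The ratio is taken between the two polynucleotides.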

Human alphaherpesvirus 2 = test: Minimum inhibitory concentration required to reduce herpes simplex virus-2(G) induced cytopathogenicity by 50% in primary rabbit kidney cells (PRK); format: functional; summary of the method: as §1
Human alphaherpesvirus 1 = test: Minimum inhibitory concentration required to reduce herpes simplex virus-1 (KOS) induced cytopathogenicity by 50% in primary rabbit kidney cells(PRK); format: functional; summary of the method: as §1
[14] = system: Vesicular stomatitis virus; test: as §2; format: functional
[15] = Dose required to inhibit Human T-Lymphoblast (Molt/4F) cell proliferation by 50%; format: functional; settings: read-out: CD50 (the source's name)
Nucleic Acid [16] = test: Association constant against polynucleotide poly (dG-dC); format: nucleic-acid assay; summary of the method: as §3
Nucleic Acid [17] = test: Association constant against the polynucleotide poly(dA-dT); format: nucleic-acid assay; summary of the method: as §3
Nucleic Acid [18] = test: Ratio of association constant of poly(dA-dT) and poly(dG-dC); format: nucleic-acid assay; summary of the method: as §4

Row | SMILES | MCC (Vero [1]) | MIC (HeLa [2]) | MCC (HeLa [4]) | MCC (Oryctolagus cuniculus) | MIC (Sindbis virus) | MIC (Vero [8]) | MIC [9] | MIC (Semliki Forest virus) | MIC (Vero [10]) | CC50 (Raji) | CC50 (FM3A) | MIC (HeLa [11]) | CC50 (L1210) | MIC (Human alphaherpesvirus 2) | MIC (Human alphaherpesvirus 1) | MIC [14] | CC50 [15] | K app (Nucleic Acid [16]) | K app (Nucleic Acid [17]) | Ratio (Nucleic Acid [18]) | other results
1 | Nc1nccc2c1ncn2[C@@H]1C[C@H](CO)[C@@H](O)[C@H]1O [3-DEAZAARISTEROMYCIN A] | > 400 µg/mL | > 400 mg/L | > 400 µg/mL | >400 µg/mL | > 400 mg/L | 0.4 mg/L (≈ 1.51 µM) | 0.2 mg/L (≈ 0.757 µM) | > 400 mg/L | 70 mg/L (≈ 265 µM) | – | – | – | – | – | – | – | – | – | – | – | MIC (HeLa [3]): 2 mg/L (≈ 7.57 µM); MIC [5]: > 400 mg/L; MIC [6]: > 400 mg/L; MIC [7]: 2 mg/L (≈ 7.57 µM)
2 | CC(NC(=O)c1cc(NC(=O)c2cc([N+](=O)[O-])cn2C)cn1C)C(=O)OC(C)(C)C (configuration not stated) | > 100 µg/mL | > 100 mg/L | > 100 µg/mL | >100 µg/mL | > 40 mg/L | 20 mg/L (≈ 47.7 µM) | > 40 mg/L | > 40 mg/L | 20 mg/L (≈ 47.7 µM) | 33.8 mg/L (≈ 80.6 µM) | 27.7 mg/L (≈ 66 µM) | > 40 mg/L | 37.8 mg/L (≈ 90.1 µM) | > 40 mg/L | > 40 mg/L | > 40 mg/L | 26.6 mg/L (≈ 63.4 µM) | 400 M⁻¹ | – | – | K app (Nucleic Acid [12]): 200 M⁻¹; Ratio (Nucleic Acid [13]): 0.5
3 | Cn1cc([N+](=O)[O-])cc1C(=O)NCCCNCCCCN | > 400 µg/mL | > 400 mg/L | > 400 µg/mL | >400 µg/mL | > 400 mg/L | > 200 mg/L | > 100 mg/L | > 400 mg/L | > 200 mg/L | > 200 mg/L | > 200 mg/L | – | > 200 mg/L | > 200 mg/L | > 200 mg/L | > 400 mg/L | > 200 mg/L | 420000 M⁻¹ | 1e+06 M⁻¹ | 2.38 | –
4 | C[C@H](NC(=O)c1cc(NC(=O)c2cc([N+](=O)[O-])cn2C)cn1C)C(=O)N[C@@H](C)C(=O)N[C@@H](C)C(=O)OC(C)(C)C | > 400 µg/mL | > 200 mg/L | > 400 µg/mL | >400 µg/mL | > 200 mg/L | > 400 mg/L | > 200 mg/L | > 200 mg/L | > 200 mg/L | > 100 mg/L | > 100 mg/L | > 400 mg/L | > 100 mg/L | > 200 mg/L | > 100 mg/L | > 100 mg/L | > 100 mg/L | 750 M⁻¹ | < 100 M⁻¹ | < 0.13 | –
